Source: ChEMBL document CHEMBL1125100, “New quinolone antibacterial agents. Synthesis and biological activity of 7-(3,3- or 3,4-disubstituted-1-pyrrolidinyl)quinoline-3-carboxylic acids” (1990)
Values after ≈ are worked out from the molar mass of the structure shown.

Experiments:
Format in all cases: functional
[1] = tested on: Escherichia coli; test: Gyrase-drug induced cleavage against Escherichia coli
Method in brief: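 Compounds were tested for induction of DNA gyrase-mediated cleavage. The value is the minimum drug concentration giving linear DNA at an intensity matching that produced by oxolinic acid at 10 μg/mL.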

[2] = tested on: Streptococcus pyogenes; test: Antibacterial activity was determined against Gram-positive Streptococcus pyogenes C203 bacteria
Method in brief: (§1)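 MICs, in micrograms per milliliter, were determined by standard microtitration (microdilution) techniques against each listed Gram-negative and Gram-positive strain.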

[3] = tested on: Staphylococcus aureus; test: Antibacterial activity was determined against Gram-positive Staphylococcus aureus H228 bacteria; conditions: in the assay text read “Gram-positive” for “Gram-negative”; method in brief: as §1
[4] = tested on: Enterobacter cloacae; test: Antibacterial activity was determined against Gram-negative Enterobacter cloacae HA2646 bacteria; method in brief: as §1
[5] = tested on: Klebsiella pneumoniae; test: Antibacterial activity was determined against Gram-negative Klebsiella pneumoniae MGH-2 bacteria; method in brief: as §1
[6] = tested on: Providencia rettgeri; test: Antibacterial activity was determined against Gram-negative Providencia rettgeri H1771 bacteria; method in brief: as §1
[7] = tested on: Streptococcus pneumoniae; test: Antibacterial activity was determined against Gram-positive Streptococcus pneumoniae SV-1 bacteria; method in brief: as §1
[8] = tested on: Enterococcus faecalis; test: Antibacterial activity was determined against Gram-positive Streptococcus faecalis MGH-2 bacteria; method in brief: as §1
[9] = tested on: Escherichia coli; test: Antibacterial activity was determined against Gram-negative Escherichia coli Vogel bacteria; method in brief: as §1
[10] = tested on: Pseudomonas aeruginosa; test: Antibacterial activity was determined against Gram-negative Pseudomonas aeruginosa UI-18 bacteria; method in brief: as §1
[11] = tested on: Staphylococcus aureus; test: Antibacterial activity was determined against Gram-positive Staphylococcus aureus UC-76 bacteria; conditions: in the assay text read “Gram-positive” for “Gram-negative”; method in brief: as §1
[12] = tested on: Escherichia coli; test: Antibacterial activity was determined against Gram-negative Escherichia coli H560 bacteria; method in brief: as §1
[13] = tested on: Streptococcus pyogenes; test: Protective dose against Streptococcus pyogenes bacteria; conditions: read-out: PD50
Method in brief: (§2)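 Acute lethal systemic infection model in female Charles River CD-1 mice. The value is the median protective dose (PD50, mg/kg), defined as the dose needed to protect 50% of mice from the lethal infection.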

[14] = tested on: Escherichia coli; test: Protective dose against Escherichia coli H560 bacteria; conditions: read-out: PD50; method in brief: as §2
[15] = tested on: Streptococcus pneumoniae; test: Protective dose against Streptococcus pneumonia bacteria; conditions: read-out: PD50; method in brief: as §2
[16] = tested on: Streptococcus pneumoniae; test: Protective dose against Streptococcus pneumoniae bacteria; conditions: read-out: PD50; method in brief: as §2

Structure (SMILES) | MEC [1] [µg/mL] | MIC [2] [µg/mL] | MIC [3] [µg/mL] | MIC [4] [µg/mL] | MIC [5] [µg/mL] | MIC [6] [µg/mL] | MIC [7] [µg/mL] | MIC [8] [µg/mL] | MIC [9] [µg/mL] | MIC [10] [µg/mL] | MIC [11] [µg/mL] | MIC [12] [µg/mL] | ED50 [13] [mg/kg] | ED50 [14] [mg/kg] | ED50 [15] [mg/kg] | ED50 [16] [mg/kg]
CC1(N)CCN(c2c(F)cc3c(=O)c(C(=O)O)cn(C4CC4)c3c2F)C1 (stereo not drawn) | 0.8 | 0.8 (≈ 2.2 µM) | 0.8 (≈ 2.2 µM) | 0.2 (≈ 0.55 µM) | 0.4 (≈ 1.1 µM) | 0.8 (≈ 2.2 µM) | 0.8 (≈ 2.2 µM) | 1.6 (≈ 4.4 µM) | 0.2 (≈ 0.55 µM) | 3.1 (≈ 8.53 µM) | 0.2 (≈ 0.55 µM) | 0.2 (≈ 0.55 µM) | – | – | – | –
NCC1(c2ccccc2)CCN(c2c(F)cc3c(=O)c(C(=O)O)cn(C4CC4)c3c2F)C1 (stereo not drawn) | 2.62 | 0.05 (≈ 0.114 µM) | 0.025 (≈ 0.0569 µM) | 0.05 (≈ 0.114 µM) | 0.1 (≈ 0.228 µM) | 0.2 (≈ 0.455 µM) | 0.013 (≈ 0.0296 µM) | 0.05 (≈ 0.114 µM) | 0.05 (≈ 0.114 µM) | 0.8 (≈ 1.82 µM) | 0.013 (≈ 0.0296 µM) | 0.013 (≈ 0.0296 µM) | 21 | 14 | – | –
NCC1CCN(c2c(F)cc3c(=O)c(C(=O)O)cn(C4CC4)c3c2F)C1 (stereo not drawn) | 0.25 | 0.013 (≈ 0.0358 µM) | 0.025 (≈ 0.0688 µM) | 0.05 (≈ 0.138 µM) | 0.05 (≈ 0.138 µM) | 0.1 (≈ 0.275 µM) | 0.006 (≈ 0.0165 µM) | 0.025 (≈ 0.0688 µM) | 0.025 (≈ 0.0688 µM) | 0.2 (≈ 0.55 µM) | 0.003 (≈ 0.00826 µM) | 0.006 (≈ 0.0165 µM) | 4 | 6 | 10 | –
CC1(CN)CCN(c2c(F)cc3c(=O)c(C(=O)O)cn(C4CC4)c3c2F)C1 (stereo not drawn) | 2.62 | 0.025 (≈ 0.0662 µM) | 0.013 (≈ 0.0344 µM) | 0.025 (≈ 0.0662 µM) | 0.1 (≈ 0.265 µM) | 0.2 (≈ 0.53 µM) | 0.006 (≈ 0.0159 µM) | 0.013 (≈ 0.0344 µM) | 0.05 (≈ 0.132 µM) | 0.4 (≈ 1.06 µM) | 0.003 (≈ 0.00795 µM) | 0.013 (≈ 0.0344 µM) | 9 | 2.1 | 5 | –
NC1CCN(c2c(F)cc3c(=O)c(C(=O)O)cn(C4CC4)c3c2F)C1 (stereo not drawn) | 0.1 | 0.05 (≈ 0.143 µM) | 0.05 (≈ 0.143 µM) | 0.025 (≈ 0.0716 µM) | 0.025 (≈ 0.0716 µM) | 0.05 (≈ 0.143 µM) | 0.05 (≈ 0.143 µM) | 0.05 (≈ 0.143 µM) | 0.013 (≈ 0.0372 µM) | 0.1 (≈ 0.286 µM) | 0.025 (≈ 0.0716 µM) | 0.006 (≈ 0.0172 µM) | 7.5 | 1 | 15 | –
NCC1CN(c2c(F)cc3c(=O)c(C(=O)O)cn(C4CC4)c3c2F)CC1c1ccccc1 (stereo not drawn) | 2.62 | 0.013 (≈ 0.0296 µM) | 0.013 (≈ 0.0296 µM) | 0.2 (≈ 0.455 µM) | 0.1 (≈ 0.228 µM) | 0.4 (≈ 0.91 µM) | 0.006 (≈ 0.0137 µM) | 0.013 (≈ 0.0296 µM) | 0.1 (≈ 0.228 µM) | 1.6 (≈ 3.64 µM) | 0.006 (≈ 0.0137 µM) | 0.013 (≈ 0.0296 µM) | 11 | 27 | – | 25
CN(C)CC1(c2ccccc2)CCN(c2c(F)cc3c(=O)c(C(=O)O)cn(C4CC4)c3c2F)C1 (stereo not drawn) | 2.62 | 0.025 (≈ 0.0535 µM) | 0.05 (≈ 0.107 µM) | 0.05 (≈ 0.107 µM) | 0.1 (≈ 0.214 µM) | 0.1 (≈ 0.214 µM) | 0.006 (≈ 0.0128 µM) | 0.05 (≈ 0.107 µM) | 0.05 (≈ 0.107 µM) | 0.4 (≈ 0.856 µM) | 0.05 (≈ 0.107 µM) | 0.013 (≈ 0.0278 µM) | – | 50 | – | –
NC1(c2ccccc2)CCN(c2c(F)cc3c(=O)c(C(=O)O)cn(C4CC4)c3c2F)C1 (stereo not drawn) | 0.55 | 0.05 (≈ 0.118 µM) | 0.013 (≈ 0.0306 µM) | 0.006 (≈ 0.0141 µM) | 0.05 (≈ 0.118 µM) | 0.05 (≈ 0.118 µM) | 0.013 (≈ 0.0306 µM) | 0.05 (≈ 0.118 µM) | 0.025 (≈ 0.0588 µM) | 0.2 (≈ 0.47 µM) | 0.006 (≈ 0.0141 µM) | 0.013 (≈ 0.0306 µM) | 12 | 12 | – | –
NC1CN(c2c(F)cc3c(=O)c(C(=O)O)cn(C4CC4)c3c2F)CC1c1ccccc1 (stereo not drawn) | 2.75 | 0.1 (≈ 0.235 µM) | 0.05 (≈ 0.118 µM) | 0.2 (≈ 0.47 µM) | 0.2 (≈ 0.47 µM) | 0.4 (≈ 0.94 µM) | 0.1 (≈ 0.235 µM) | 0.1 (≈ 0.235 µM) | 0.1 (≈ 0.235 µM) | 1.6 (≈ 3.76 µM) | 0.025 (≈ 0.0588 µM) | 0.025 (≈ 0.0588 µM) | – | – | – | –
CCNCC1(c2ccccc2)CCN(c2c(F)cc3c(=O)c(C(=O)O)cn(C4CC4)c3c2F)C1 (stereo not drawn) | 2.62 | 0.1 (≈ 0.214 µM) | 0.1 (≈ 0.214 µM) | 0.8 (≈ 1.71 µM) | 0.8 (≈ 1.71 µM) | 1.6 (≈ 3.42 µM) | 0.025 (≈ 0.0535 µM) | 0.2 (≈ 0.428 µM) | 0.4 (≈ 0.856 µM) | 3.1 (≈ 6.63 µM) | 0.05 (≈ 0.107 µM) | 0.1 (≈ 0.214 µM) | – | 37 | – | –
